eIF4E 4G PPI: inhibitors of eIF4E and eIF4G interaction in translation initiation | AID 782 | actives 0.37% (n = 220,000) | P63073+Q04637 | inhibition, % at 21.7 µM | TR-FRET eIF4E-eIF4GI(517-606) binding, 2 h;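 note: 0% = full FRET control wells and 100% = background wells lacking eIF4GI fragment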
14-3-3 Bad PPI: disrupts binding of bovine 14-3-3 zeta to phospho-Bad peptide; P63103; TR-FRET 14-3-3zeta/Dy647-pBad peptide displacement, 1 h; inhibition, % at 21.7 µM; actives 0.71% (n = 220,000); AID 781;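 active = inhibition above about 70%, limit read from the data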;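 note: 0% = full 14-3-3 plus peptide FRET controls and 100% = background without 14-3-3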
Target sequence (P63103 whole entry, looked up): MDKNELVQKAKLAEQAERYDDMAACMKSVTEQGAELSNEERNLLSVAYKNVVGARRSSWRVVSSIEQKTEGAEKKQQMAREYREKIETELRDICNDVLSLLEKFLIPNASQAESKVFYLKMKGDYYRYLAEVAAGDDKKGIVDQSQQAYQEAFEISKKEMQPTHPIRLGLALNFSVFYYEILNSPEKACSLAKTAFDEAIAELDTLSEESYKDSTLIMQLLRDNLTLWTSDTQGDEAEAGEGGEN
RBBP9 inh: inhibitors of human serine hydrolase RBBP9; inhibition, % at 7.94 µM; recombinant RBBP9, FP-Rh probe fluorescence polarization; AID 1515; actives 0.2% (n = 220,000);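 active = inhibition above the campaign mean of all tested compounds plus 3 SD, cut at about 14% in these data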;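 note: plate controls were DMSO wells with RBBP9 for no effect and wells lacking RBBP9 protein for full effect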
Target sequence (O75884 whole entry, looked up): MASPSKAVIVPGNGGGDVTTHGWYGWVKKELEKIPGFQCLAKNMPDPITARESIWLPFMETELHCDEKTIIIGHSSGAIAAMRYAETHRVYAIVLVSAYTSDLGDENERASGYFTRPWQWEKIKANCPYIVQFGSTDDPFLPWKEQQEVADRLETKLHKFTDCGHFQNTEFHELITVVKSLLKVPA
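Material: RBBP9 protein. Amount: RBBP9 at 2.5 µM in dispensed solution, before mixing. Schedule: 30 min then 45 min, 25 °C. Medium: Tris buffer pH 8.0, NaCl, Pluronic. Measured by: fluorescence polarization. Measure: percent inhibition from mP, scaled between DMSO and no-protein wells. Replication: one well per compound.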
p47phox inh: p47phox (human) inhibition | actives 0.53% (n = 220,000) | inhibition, % at 24.7 µM | P14598 | p47phox/p22phox peptide binding, fluorescence polarization, 2 h | AID 1274;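 note: 0% = p47phox with labelled peptide and 100% = labelled peptide alone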
Wee1 stabilizer: blocks degradation of human Wee1 kinase; HeLa Luc-Wee1K328M stability, luciferase luminescence; 100% = proteasome inhibitor MG132 effect; reporter increase, % at 5 µM; actives 1.2% (n = 220,000); AID 1321;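 active = activation above the mean of all tested compounds plus 3 SD, set per screening run, cut at about 8.8% in these data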;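 note: cells exposed to compound for 20 h before luminescence read; 0% = DMSO alone and 100% = MG132 at 30 µM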
* = called active by the depositor; x = no result shown; [ ] = remark or other dose. Hits are enriched below; roughly 2.8% of the tested compounds scored in any of these assays.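 Rule for the calls, unless noted: active = inhibition above about 30% (limit read from the data); inactive = the rest.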

SMILES	eIF4E 4G PPI	14-3-3 Bad PPI	RBBP9 inh	p47phox inh	Wee1 stabilizer
CCCCOCCCn1c(-c2ccco2)nc2nc3ccccc3nc21	54*	-8	-6	-21	-2
O=C1CSCC(=O)N1c1ncc(C(F)(F)F)cc1Cl	1	-4	2	-2	-3
CCC1(C)Cc2ccccc2C(=S)N1 (stereo unspecified)	3	-12	-2	-3	1
Cc1nc(-c2cccnc2)sc1C(=O)N/N=C/c1ccccc1Cl	21	87*	-4	-3	0
CCCS(=O)(=O)N1CCN(S(=O)(=O)c2ccccc2)CC1	64*	5	4	-4	-1
COc1c(OC(C)=O)ccc(/C=C/c2ccc3cccc(OCc4ccccc4)c3n2)c1[N+](=O)[O-]	-18	-13	-11	-18	-4
Cc1nnc2n1CCCCC2	2	5	3	-2	-1
C=CCc1c(C)nc(-c2ccccc2)nc1N/N=C/c1ccccc1	5	3	1	-1	-1
Cc1sc(NC(=O)c2ccco2)c(CN2CCN(c3ccccc3)CC2)c1C	0	80*	-13	-17	0
Cc1ccc(NC(=O)CN(C)CC(=O)Nc2ccccc2-c2ccccc2)cc1	1	1	-1	-13	4
Oc1ccc(/C=N/Nc2nccnc2Cl)c(O)c1	1	-5	-4	-14	10*
N#Cc1cc(-c2ccccc2)nn1-c1ccccc1	66*[fluorescence artefact?]	80*[fluorescence artefact?]	-10	34*	-2
CCCCCC(=O)Nc1cccc(C2=NOC3(C2)C[C@@H](C(N)=O)N(C(=O)c2ccc(Cl)cc2)C3)c1 (stereo partly specified)	0	1	x	-10	x
Cc1ccc(NC(=S)NC(C)(C)C)c([N+](=O)[O-])c1	3	-5	-2	-5	5
CCCCOc1ccc(C(=O)CCN2CCCCC2)cc1	0	3	-5	-10	-3
O=C(O)C(Cc1ccccc1)N1C(=O)/C(=C/C=C/c2ccco2)SC1=S (stereo unspecified)	53*	95*	5	-71	3
COC(=O)c1ccc(COc2ccc3c(C)c(C)c(=O)oc3c2C)o1	3	20	-7	72*	3
CC(=O)c1cc(F)c(N2CCN(C(=O)COc3ccccc3F)CC2)cc1C	-5	-8	-7	-13	-1
COc1cc2oc(-c3ccc(O)cc3)cc(=O)c2c(O)c1OC	58*	-1	x	41*	x
Cc1sc2cc3c(c(C(=O)c4ccccc4)[n+]2c1C)-c1cccc2cccc-3c12	1	-22	-4	37*	-1
Cc1nnc(SCC(=O)c2ccc(Cl)cc2)n(N)c1=O	0	-11	18*	-5	1
O=C(NCCc1ccccc1)c1ccc(Cl)c([N+](=O)[O-])c1	0	-17	-8	-9	9.4*
CC(NC(=O)Nc1nnc(C(F)(F)F)s1)N1C(=O)C2C3C=CC(C3)C2C1=O (stereo unspecified)	5	79*	8	-8	-5
O=C(NCCc1ccc(F)cc1)C1CCCCC1	1	5	-8	1	-3
Cn1nccc1C(=O)Nc1ccccc1C(=O)O	-15	43	-4	178*	0
SMILES	eIF4E 4G PPI	14-3-3 Bad PPI	RBBP9 inh	p47phox inh	Wee1 stabilizer
Cc1nc(NC(=O)c2ccccc2)sc1-c1csc(Nc2ccc(C(=O)O)cc2)n1	35*	75*	-4	-38	2
COC(=O)C(CC(=O)c1ccc(Cl)cc1)c1ccc(C(C)C)cc1 (stereo unspecified)	x	x	-8	32*	-3
CCc1cc(CNC(=O)CC2C(=O)NCCN2Cc2c(F)cccc2Cl)on1 (stereo unspecified)	-2	-7	1	91*	-2
O=C(COc1ccccc1)NCC(=O)NC1=NCCS1	5	-8	3	-14	5
COc1ccc(CCNC(=O)/C(C#N)=C/c2cccc(OCc3ccccc3)c2)cc1OC	0	-15	-12	-22	1
Cc1cc(C)n(-c2ccc(C(=O)Nc3ccc4c(c3)OCO4)cc2)n1	7	-10	1	-9	1
O=C(Cn1cnc2c(nnn2-c2ccccc2)c1=O)NCc1ccc(F)cc1	1	14	1	0	0
Cn1c(=O)cc(Cl)[nH]c1=O	-4	11	-13	5	1
O=C(Cc1ccccc1)Nc1ccccc1C(=O)Nc1ccccc1	-6	6	-5	-4	11*
Cc1cccc(CNc2ccc(C(CC(N)=O)NC(=O)c3cccc(Br)c3)cc2[N+](=O)[O-])c1 (stereo unspecified)	-6	2	x	-38	x
